Publication PMC5114172 (Journal of applied toxicology : JAT, 2016)

Test system: PBMCs
Experiment: IL-1β secretion assay
Assay type: cell-based, human
Outline: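 NK cells, MD-PBMCs, PBMCs or granulocytes (1.5 million/mL) or PBMC+granulocytes (0.75 million/mL each), per donor, exposed 24 h, 48 h or 6 days to 0.05–5 μM test compound diluted from DMSO stock, with DMSO controls. Supernatants kept at −70 °C. IL-1β by sandwich ELISA: HRP detection antibody, acid-stopped substrate, A450 against standards. Detection limit 3 pg/mL; triplicates; ANOVA then t test versus control, p<0.05.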

SMILES: CCC[CH2][Sn][CH2]CCC [DBT, Dibutyltin]
- average of the maximum fold increase in IL-β secretion (24 h, across donors): 3.2 fold
- Interleukin 1 beta secreted (donor F148, 24 h, 0.05 μM DBT): 120.533 ± 8.211 ng/mL
- Interleukin 1 beta secreted (donor F148, 24 h, 0.1 μM DBT): 107.467 ± 4.636 ng/mL
- Interleukin 1 beta secreted (donor F148, 24 h, 0.25 μM DBT): 137.333 ± 3.926 ng/mL
- Interleukin 1 beta secreted (donor F148, 24 h, 0.5 μM DBT): 32.4 ± 1.833 ng/mL
- Interleukin 1 beta secreted (donor F148, 24 h, 1 μM DBT): 11.6 ± 11.085 ng/mL
- Interleukin 1 beta secreted (donor F148, 24 h, 2.5 μM DBT): 12.133 ± 0.462 ng/mL
- Interleukin 1 beta secreted (donor F148, 24 h, 5 μM DBT): 11.867 ± 0.924 ng/mL
- Interleukin 1 beta secreted (donor F148, 48 h, 0.05 μM DBT): 15851 ± 836 ng/mL
- Interleukin 1 beta secreted (donor F148, 48 h, 0.1 μM DBT): 17620 ± 257 ng/mL
- Interleukin 1 beta secreted (donor F148, 48 h, 0.25 μM DBT): 18728 ± 597 ng/mL
- Interleukin 1 beta secreted (donor F148, 48 h, 0.5 μM DBT): 5493 ± 409 ng/mL
- Interleukin 1 beta secreted (donor F148, 48 h, 1 μM DBT): 2224 ± 329 ng/mL
- Interleukin 1 beta secreted (donor F148, 48 h, 5 μM DBT): 483 ± 358 ng/mL
- Interleukin 1 beta secreted (donor F148, 6 day, 0.1 μM DBT): 25 ± 0 ng/mL
- Interleukin 1 beta secreted (donor F148, 6 day, 0.25 μM DBT): 25 ± 1 ng/mL
- Interleukin 1 beta secreted (donor F148, 6 day, 0.5 μM DBT): 6 ± 0 ng/mL
- Interleukin 1 beta secreted (donor F154, 24 h, 0.05 μM DBT): 5.056 ± 0.273 ng/mL
- Interleukin 1 beta secreted (donor F154, 24 h, 0.1 μM DBT): 4.568 ± 0.168 ng/mL
- Interleukin 1 beta secreted (donor F154, 24 h, 0.25 μM DBT): 1.383 ± 0.123 ng/mL
- Interleukin 1 beta secreted (donor F154, 24 h, 0.5 μM DBT): 0.765 ± 0.084 ng/mL
- Interleukin 1 beta secreted (donor F154, 24 h, 1 μM DBT): 0.38 ± 0.013 ng/mL
- Interleukin 1 beta secreted (donor F154, 24 h, 2.5 μM DBT): 0.111 ± 0.067 ng/mL
- Interleukin 1 beta secreted (donor F154, 48 h, 0.05 μM DBT): 4249 ± 294 ng/mL
- Interleukin 1 beta secreted (donor F154, 48 h, 0.1 μM DBT): 4193 ± 556 ng/mL
- Interleukin 1 beta secreted (donor F154, 48 h, 0.25 μM DBT): 1687 ± 42 ng/mL
- Interleukin 1 beta secreted (donor F154, 48 h, 0.5 μM DBT): 1036 ± 128 ng/mL
- Interleukin 1 beta secreted (donor F154, 48 h, 1 μM DBT): 1325 ± 72 ng/mL
- Interleukin 1 beta secreted (donor F154, 48 h, 2.5 μM DBT): 378 ± 61 ng/mL
- Interleukin 1 beta secreted (donor F154, 48 h, 5 μM DBT): 193 ± 0 ng/mL
- Interleukin 1 beta secreted (donor F154, 6 day, 0.05 μM DBT): 3507 ± 155 ng/mL
- Interleukin 1 beta secreted (donor F154, 6 day, 0.1 μM DBT): 3300 ± 114 ng/mL
- Interleukin 1 beta secreted (donor F154, 6 day, 0.25 μM DBT): 3816 ± 464 ng/mL
- Interleukin 1 beta secreted (donor F154, 6 day, 0.5 μM DBT): 2056 ± 114 ng/mL
- Interleukin 1 beta secreted (donor F154, 6 day, 1 μM DBT): 2531 ± 464 ng/mL
- Interleukin 1 beta secreted (donor F154, 6 day, 2.5 μM DBT): 586 ± 179 ng/mL
- Interleukin 1 beta secreted (donor F154, 6 day, 5 μM DBT): 118 ± 146 ng/mL
- Interleukin 1 beta secreted (donor F159, 24 h, 0.05 μM DBT): 2.812 ± 0.15 ng/mL
- fold increase in IL-1β secretion (donor F159, 24 h, 0.05 μM DBT): 1.7 fold
- Interleukin 1 beta secreted (donor F159, 24 h, 0.1 μM DBT): 6.376 ± 0.233 ng/mL
- fold increase in IL-1β secretion (donor F159, 24 h, 0.1 μM DBT): 3.8 fold
- Interleukin 1 beta secreted (donor F159, 24 h, 0.25 μM DBT): 5.803 ± 0.15 ng/mL
- fold increase in IL-1β secretion (donor F159, 24 h, 0.25 μM DBT): 3.4 fold
- Interleukin 1 beta secreted (donor F159, 24 h, 0.5 μM DBT): 1.667 ± 0.112 ng/mL
- Interleukin 1 beta secreted (donor F159, 24 h, 1 μM DBT): 0.812 ± 0.065 ng/mL
- Interleukin 1 beta secreted (donor F159, 48 h, 0.05 μM DBT): 1034 ± 299 ng/mL
- Interleukin 1 beta secreted (donor F159, 48 h, 0.1 μM DBT): 1211 ± 71 ng/mL
- Interleukin 1 beta secreted (donor F159, 48 h, 0.25 μM DBT): 1243 ± 192 ng/mL
- Interleukin 1 beta secreted (donor F159, 48 h, 0.5 μM DBT): 1099 ± 93 ng/mL
- Interleukin 1 beta secreted (donor F159, 48 h, 1 μM DBT): 1246 ± 9 ng/mL
- Interleukin 1 beta secreted (donor F159, 48 h, 2.5 μM DBT): 532 ± 101 ng/mL
- Interleukin 1 beta secreted (donor F159, 48 h, 5 μM DBT): 565 ± 15 ng/mL
- Interleukin 1 beta secreted (donor F159, 6 day, 0.05 μM DBT): 210 ± 62 ng/mL
- Interleukin 1 beta secreted (donor F159, 6 day, 0.1 μM DBT): 236 ± 10 ng/mL
- Interleukin 1 beta secreted (donor F159, 6 day, 0.25 μM DBT): 507 ± 21 ng/mL
- Interleukin 1 beta secreted (donor F159, 6 day, 0.5 μM DBT): 229 ± 7 ng/mL
- Interleukin 1 beta secreted (donor F159, 6 day, 1 μM DBT): 256 ± 12 ng/mL
- Interleukin 1 beta secreted (donor F159, 6 day, 2.5 μM DBT): 52 ± 1 ng/mL
- Interleukin 1 beta secreted (donor F159, 6 day, 5 μM DBT): 51 ± 9 ng/mL
- Interleukin 1 beta secreted (donor F173, 24 h, 0.05 μM DBT): 7.072 ± 0.935 ng/mL
- Interleukin 1 beta secreted (donor F173, 24 h, 0.1 μM DBT): 8.1 ± 0.822 ng/mL
- Interleukin 1 beta secreted (donor F173, 24 h, 0.25 μM DBT): 4.443 ± 0.405 ng/mL
- Interleukin 1 beta secreted (donor F173, 24 h, 0.5 μM DBT): 20.063 ± 1.077 ng/mL
- Interleukin 1 beta secreted (donor F173, 24 h, 1 μM DBT): 9.989 ± 0.155 ng/mL
- Interleukin 1 beta secreted (donor F173, 24 h, 2.5 μM DBT): 3.813 ± 0.058 ng/mL
- Interleukin 1 beta secreted (donor F173, 24 h, 5 μM DBT): 2.517 ± 0.073 ng/mL
- Interleukin 1 beta secreted (donor F173, 48 h, 0.05 μM DBT): 614 ± 63 ng/mL
- Interleukin 1 beta secreted (donor F173, 48 h, 0.1 μM DBT): 500 ± 41 ng/mL
- Interleukin 1 beta secreted (donor F173, 48 h, 0.25 μM DBT): 425 ± 20 ng/mL
- Interleukin 1 beta secreted (donor F173, 48 h, 0.5 μM DBT): 745 ± 36 ng/mL
- Interleukin 1 beta secreted (donor F173, 48 h, 1 μM DBT): 2064 ± 194 ng/mL
- Interleukin 1 beta secreted (donor F173, 48 h, 2.5 μM DBT): 591 ± 32 ng/mL
- Interleukin 1 beta secreted (donor F173, 48 h, 5 μM DBT): 478 ± 32 ng/mL
- Interleukin 1 beta secreted (donor F173, 6 day, 0.05 μM DBT): 465 ± 151 ng/mL
- Interleukin 1 beta secreted (donor F173, 6 day, 0.1 μM DBT): 398 ± 28 ng/mL
- Interleukin 1 beta secreted (donor F173, 6 day, 0.25 μM DBT): 453 ± 16 ng/mL
